Data set [1] deals with Cathepsin S (Homo sapiens, UniProt P25774). Put plainly: Inhibition of human recombinant cathepsin S after 1 hr.
For data set [2], the target named is Procathepsin L (Homo sapiens, UniProt P07711). Description: Inhibition of human recombinant cathepsin L after 1 hr.
Data set [3] concerns the target Dipeptidyl peptidase 1 (Homo sapiens, UniProt P53634). Description: Inhibition of human recombinant cathepsin C after 1 hr.
The target in data set [4] is Cathepsin B (Homo sapiens, UniProt P07858). Put plainly: Inhibition of human recombinant cathepsin B after 1 hr.
Data set [5] addresses T1, Cathepsin K (Homo sapiens, UniProt P43235).
T1 sequence (P43235 whole entry): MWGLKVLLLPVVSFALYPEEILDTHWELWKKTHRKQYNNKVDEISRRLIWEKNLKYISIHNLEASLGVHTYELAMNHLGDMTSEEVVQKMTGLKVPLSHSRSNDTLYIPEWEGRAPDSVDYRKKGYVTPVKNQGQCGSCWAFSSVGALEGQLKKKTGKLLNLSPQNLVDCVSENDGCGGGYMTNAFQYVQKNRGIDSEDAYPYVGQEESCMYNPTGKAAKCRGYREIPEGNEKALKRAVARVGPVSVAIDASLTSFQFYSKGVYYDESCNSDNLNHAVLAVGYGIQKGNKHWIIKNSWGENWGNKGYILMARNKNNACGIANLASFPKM
Put plainly: Inhibition of human recombinant cathepsin K after 1 hr.

Data set [6] is described as follows: Metabolic stability in rat plasma assessed as compound remaining after 30 mins by HPLC analysis. It is filed as ADME, cell-free. Particulars: read-out: Stability. The procedure, abridged:
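Compound was incubated in rat plasma for 30 min, then % compound remaining was determined. Values are the mean of two or more independent assays.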

The subject of data set [7] is Plasma. Description: Metabolic stability in rat plasma in presence of rat serum albumin. It counts as ADME, cell-free.
Data set [8] concerns Plasma. Description: Metabolic stability in rat plasma in presence of free cysteine. It is filed as ADME, cell-free.
Data set [9] has as its system Plasma. Put plainly: Metabolic stability in rat plasma in presence of glutathione. It is filed as ADME, cell-free.
Data set [10] deals with Plasma. Put plainly: Metabolic stability in rat plasma in presence of broad spectrum esterase inhibitor. It counts as ADME, cell-free.
The nature of data set [11]: Volume of distribution at steady state in rat at 1 mg/kg, iv and 2 mg/kg, po. It is filed as ADME, organism-based. Conditions: in vivo, read-out: Vdss.
The nature of data set [12]: Bioavailability in mouse at 5 mg/kg, iv and 20 mg/kg, po. Conditions: in vivo. It counts as ADME, organism-based.
The nature of data set [13]: Half life in dog at 5 mg/kg, iv and 10 mg/kg, po. It counts as ADME, organism-based, Canis lupus familiaris. Conditions: in vivo.
The nature of data set [14]: Half life in mouse at 5 mg/kg, iv and 20 mg/kg, po. It counts as ADME, organism-based. Particulars: in vivo.
In data set [15] the test system is Mus musculus. Description: In vivo inhibition of cathepsin C in C57BL/6J mouse plasma assessed as cleavage of H-Gly-Arg)2 R110 at 30 mg/kg, po after 30 mins. It is filed as functional. The arrangement: scale not given: the % may be the effect or the level left. In short, it runs like this:
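Female/male not stated; mice dosed orally at 30 mg/kg (n = 5). Plasma cathepsin C activity was read as cleavage of (H-Gly-Arg)2 R110 substrate at 10 μM, sampled 30 min post-dose as part of a time course.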

For data set [16], the system named is Mus musculus. Put plainly: In vivo inhibition of cathepsin C in C57BL/6J mouse lung homogenates assessed as cleavage of H-Gly-Arg)2 R110 at 30 mg/kg administered intranasally after 1.5 hrs. It counts as functional. The arrangement: scale not given: the % may be the effect or the level left.
The subject of data set [17] is Rattus norvegicus. Description: Bioavailability in rat at 1 mg/kg, iv and 2 mg/kg, po. It is filed as ADME, organism-based. Conditions: in vivo.
The nature of data set [18]: AUC in dog at 10 mg/kg, po. It is filed as ADME, organism-based, Canis lupus familiaris. Conditions: plasma. The arrangement: dose 10 mg/kg, route oral.
Data set [19] is described as follows: Half life in rat at 1 mg/kg, iv and 2 mg/kg, po. It is filed as ADME, organism-based. Particulars: in vivo.
Data set [20] is described as follows: Plasma clearance in dog at 5 mg/kg, iv and 10 mg/kg, po. It is filed as ADME, organism-based, Canis lupus familiaris.
A short description of data set [21]: Bioavailability in dog at 5 mg/kg, iv and 10 mg/kg, po. It counts as ADME, organism-based, Canis lupus familiaris. Particulars: in vivo.
The test system of data set [22] is Mus musculus. Description: In vivo inhibition of cathepsin C in C57BL/6J mouse lung homogenates assessed as cleavage of H-Gly-Arg)2 R110 at 30 mg/kg administered intranasally after 3 hrs. It is filed as functional. The arrangement: scale not given: the % may be the effect or the level left.
Data set [23] has as its system Mus musculus. Description: In vivo inhibition of cathepsin C in C57BL/6J mouse lung homogenates assessed as cleavage of H-Gly-Arg)2 R110 at 30 mg/kg administered intranasally after 0.5 hrs. It counts as functional. The arrangement: scale not given: the % may be the effect or the level left.
The nature of data set [24]: Plasma clearance in mouse at 5 mg/kg, iv and 20 mg/kg, po. It is filed as ADME, organism-based.
Data set [25] deals with Mus musculus. Put plainly: In vivo inhibition of cathepsin C in C57BL/6J mouse lung homogenates assessed as cleavage of H-Gly-Arg)2 R110 at 30 mg/kg, po after 1.5 hrs. The arrangement: scale not given: the % may be the effect or the level left. It counts as functional. In short, it runs like this: (§1)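 Oral dose of 30 mg/kg to C57BL/6J mice, n = 5 per group. Crude lung homogenate was taken at 0.5, 1.5 and 3 h. Cathepsin C activity was measured by cleavage of (H-Gly-Arg)2 R110 at 10 μM and expressed as % inhibition.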

Data set [26] concerns Mus musculus. Description: In vivo inhibition of cathepsin C in C57BL/6J mouse lung homogenates assessed as cleavage of H-Gly-Arg)2 R110 at 30 mg/kg, po after 3 hrs. It is filed as functional. The arrangement: scale not given: the % may be the effect or the level left. The procedure, abridged:
as §1

For data set [27], the system named is Mus musculus. Description: In vivo inhibition of cathepsin C in C57BL/6J mouse lung homogenates assessed as cleavage of H-Gly-Arg)2 R110 at 30 mg/kg, po after 0.5 hrs. The arrangement: scale not given: the % may be the effect or the level left. It counts as functional. The procedure, abridged: as §1
Data set [28] in a line: Volume of distribution at steady state in dog at 5 mg/kg, iv and 10 mg/kg, po. It is filed as ADME, organism-based, Canis lupus familiaris. Particulars: in vivo, read-out: Vdss.
Data set [29] deals with Rattus norvegicus. Put plainly: AUC in rat at 2 mg/kg, po. Conditions: in vivo. It is filed as ADME, organism-based, Plasma. The arrangement: dose 2 mg/kg, route oral.
Data set [30] can be described thus: Volume of distribution at steady state in mouse at 5 mg/kg, iv and 20 mg/kg, po. Conditions: in vivo, read-out: Vdss. It is filed as ADME, organism-based.

Procathepsin L, sequence (P07711 whole entry): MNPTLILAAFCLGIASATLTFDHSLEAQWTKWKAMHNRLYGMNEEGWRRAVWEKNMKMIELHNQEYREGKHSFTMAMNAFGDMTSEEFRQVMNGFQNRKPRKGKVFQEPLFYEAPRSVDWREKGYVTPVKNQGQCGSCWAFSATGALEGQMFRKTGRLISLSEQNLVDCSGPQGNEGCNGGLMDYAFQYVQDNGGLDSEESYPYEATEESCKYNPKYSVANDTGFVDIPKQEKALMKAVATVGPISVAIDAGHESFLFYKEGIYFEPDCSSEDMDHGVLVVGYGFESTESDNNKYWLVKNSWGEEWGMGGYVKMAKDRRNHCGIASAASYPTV
Cathepsin S, sequence (P25774 whole entry): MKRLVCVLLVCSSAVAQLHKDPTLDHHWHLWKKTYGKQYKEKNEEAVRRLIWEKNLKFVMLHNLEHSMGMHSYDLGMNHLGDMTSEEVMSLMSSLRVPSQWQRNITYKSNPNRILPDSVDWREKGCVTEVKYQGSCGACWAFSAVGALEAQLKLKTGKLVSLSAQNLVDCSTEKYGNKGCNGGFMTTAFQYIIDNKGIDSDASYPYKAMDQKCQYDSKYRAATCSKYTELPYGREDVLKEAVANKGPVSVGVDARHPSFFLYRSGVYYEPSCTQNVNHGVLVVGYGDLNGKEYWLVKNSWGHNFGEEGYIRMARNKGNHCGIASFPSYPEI
Dipeptidyl peptidase 1, sequence (P53634 25-134 limits assumed): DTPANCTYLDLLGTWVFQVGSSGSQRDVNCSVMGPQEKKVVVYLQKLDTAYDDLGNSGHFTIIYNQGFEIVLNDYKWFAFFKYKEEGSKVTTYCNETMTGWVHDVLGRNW
Dipeptidyl peptidase 1, sequence (P53634 231-394 limits assumed): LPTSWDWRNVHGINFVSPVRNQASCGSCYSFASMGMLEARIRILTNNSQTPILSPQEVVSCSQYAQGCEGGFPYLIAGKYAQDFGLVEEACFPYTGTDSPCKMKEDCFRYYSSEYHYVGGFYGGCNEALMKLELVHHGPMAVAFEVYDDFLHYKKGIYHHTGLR
Dipeptidyl peptidase 1, sequence (P53634 395-463 limits assumed): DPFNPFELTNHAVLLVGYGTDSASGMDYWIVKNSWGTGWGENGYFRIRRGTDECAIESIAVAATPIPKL

Regarding `COc1ccc(OC)c(S(=O)(=O)N[C@@H]2C[C@H](C)N(C#N)C2)c1`, the IC50 – broadly, the midpoint of a concentration-inhibition curve – was 15800 nM in data set [1]; 3160 nM in data set [2]; 126 nM in data set [3]; over 25100 nM in data set [4]; 631 nM in [5].

For the molecule `N#CN1CC[C@@H](NS(=O)(=O)c2ccccc2)C1`, the IC50 in [1] is 1580 nM; in data set [3], 316 nM; in [4], 10000 nM; in data set [5], 200 nM. For the same molecule, the remaining at 0.5 h in data set [6] was found to be 30%.

With `N#CN1CC[C@@H](NS(=O)(=O)c2cc(Br)ccc2Br)C1`, the IC50 in data set [1] was 126 nM; in [2] it was 25.1 nM; in data set [3], under 0.398 nM; in data set [4], 1580 nM; in data set [5], 2 nM. Also, the remaining at 0.5 h in data set [6] was 18%.

As to `N#CN1CCC(CCc2ccccc2)C1` (centres undefined), the IC50 in data set [1] was 1580 nM; in data set [2], 631 nM; in data set [3] it was 2000 nM; in [4] it was 5010 nM; in data set [5], 1260 nM. For the same molecule, the remaining at 0.5 h in data set [6] was 13%.

As to `N#CN1CC[C@@H](NC(=O)c2ccc(F)cc2)C1`, the IC50 in data set [1] is 12600 nM; in [3], 2510 nM; in [4] it was 3980 nM; in data set [5], 63.1 nM.

Take `N#CN1CC[C@@H](NS(=O)(=O)c2cccc(Br)c2)C1`: the IC50 in data set [1] is 316 nM; in data set [2] it was 39.8 nM; in [3], 7.94 nM; in data set [4], 6310 nM; in data set [5] it was 7.94 nM. In addition, the Stability result in data set [7], in data set [8], in data set [9] and in data set [10] was “Stable” in each case. Further, the remaining at 0.5 h in data set [6] amounted to 18%.

Turning to `N#CN1CC[C@H](NS(=O)(=O)c2ccccc2)C1`, the IC50 was 501 nM in [1], 316 nM in data set [3], 3980 nM in data set [4] and 31.6 nM in data set [5]. In addition, the remaining at 0.5 h in [6] stood at 48%.

With `C[C@@H]1C[C@@H](NS(=O)(=O)c2cccc(Br)c2)CN1C#N`, the IC50 in data set [1] is 15800 nM; in [2], 2510 nM; in data set [3] it was 15800 nM; in data set [4], over 25100 nM; in [5] it was 1000 nM. Besides, the remaining at 0.5 h in data set [6] turned out to be 45%.

Consider `N#CN1CC[C@@H](NC(=O)Nc2ccccc2)C1`, for which the IC50 in data set [1] was 3980 nM; in data set [2] it was 1260 nM; in data set [3] it was 1000 nM; in data set [4], 1260 nM.

As for `COc1ccc(OC)c(S(=O)(=O)N[C@@H]2C[C@@H](C)N(C#N)C2)c1`, the IC50 in data set [1], in data set [2], in data set [3], in [4] and in data set [5] was over 25100 nM throughout. Further, the remaining at 0.5 h in data set [6] was found to be 88%.

With `O=CN1CC[C@@H](NS(=O)(=O)c2cccc(Br)c2)C1`, the IC50 is over 25100 nM in data set [1]; 12600 nM in [2]; over 25100 nM in [3]; over 25100 nM in [4]; 5010 nM in data set [5]. In addition, in [6], the remaining at 0.5 h is 95%.

Take `N#CN1CCCC(CCc2ccccc2)C1` (centres undefined): the figures for the IC50 in data set [1], in data set [3] and in [5] were 7940 nM, over 25100 nM and 10000 nM, respectively.

With `C[C@H]1C[C@@H](NS(=O)(=O)c2cc(Br)ccc2Br)CN1C#N`, the Vd in data set [11] was 3.1 L/kg; in data set [28], 1.3 L/kg; in data set [30] it was 0.4 L/kg. For the same molecule, the bioavailability (commonly the share of a dose that reaches the circulation, judged against a reference dose that is usually intravenous) in data set [12] worked out at 1%; in data set [21], 20%. Besides, the IC50 was 1000 nM in data set [1]; 501 nM in data set [2]; 3.16 nM in data set [3]; over 25100 nM in data set [4]; 39.8 nM in [5]. For the same molecule, the half-life (commonly how long it takes for the measured level to halve) in data set [13] is 42 min; in [14] it was 12 min; in data set [19] it was 12 min. For the same molecule, the Activity turned out to be 35% in [15]; 66% in data set [16]; 85% in [22]; 53% in data set [23]; 16% in data set [25]; 28% in [26]. In addition, in [27], the Activity is given as 32%. Moreover, the remaining at 0.5 h in data set [6] was 88%. Besides, the F in [17] was 8%. Besides, the AUC (usually the area under the concentration-time curve, a measure of exposure) in data set [18] is 1180 ng·h/mL; in [29] it was 7 ng·h/mL. For the same molecule, the clearance stood at 29 mL/min/kg in data set [20] and 16 mL/min/kg in data set [24].

Turning to `N#CN1CCCC1` [CYANO-PYRROLIDINE], the IC50 in [1] was 25100 nM; in data set [2] it was 1580 nM; in data set [3], over 25100 nM; in [4] it was over 25100 nM; in [5], 3980 nM.

Turning to `CC(C)(C)OC(=O)N1CC[C@@H](NS(=O)(=O)c2cccc(Br)c2)C1`, the half-inhibitory concentration (IC50) in [1], in [2], in data set [3], in data set [4] and in data set [5] was over 25100 nM throughout. Also, the remaining at 0.5 h in [6] was at least 100%.

For `COc1ccc(OC)c(S(=O)(=O)N[C@@H]2CCN(C#N)C2)c1`, the IC50 in [1] is 2000 nM; in [2] it was 1260 nM; in [3] it was 10 nM; in data set [4] it was 12600 nM; in data set [5] it was 79.4 nM. The remaining at 0.5 h in [6] was found to be 23%.

Take `C[C@H]1C[C@@H](NS(=O)(=O)c2cccc(Br)c2)CN1C#N`: the IC50 in [1] is 3980 nM; in [2], 3160 nM; in data set [3], 158 nM; in data set [4], over 25100 nM; in [5], 251 nM.

The values above are taken from ChEMBL document CHEMBL1671832, “Discovery of novel cyanamide-based inhibitors of cathepsin C” (ACS Med Chem Lett, 2011).
